Tests used:
Assay type in all cases: functional
CCRF-CEM = assay: Growth inhibition of human CCRF-CEM cells after 48 hrs by sulforhodamine B assay
How it was run: (§1)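 NCI 60-line panel, five concentrations (0.01–100 µM) from DMSO stock diluted in medium with gentamicin. Cells were plated 24 h before dosing, with time-zero plates fixed at drug addition, then exposed 48 h at 37 °C, 5% CO₂. Adherent cells were fixed with cold TCA (10% final) and suspension cells with 16% TCA. Staining used 0.4% SRB, solubilised in 10 mM Tris and read at 515 nm. GI₅₀ was taken from log concentration–% growth curves.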

HL-60(TB) = assay: Growth inhibition of human HL-60(TB) cells after 48 hrs by sulforhodamine B assay; settings: HL-60, 48 h
How it was run: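 NCI 60-cell panel. Cells were preincubated 24 h at 37 °C in 5% CO2, then time-zero plates were TCA-fixed. Drugs were dissolved in DMSO and given at five concentrations (10-fold or half-log dilutions) for 48 h. Suspension cells were fixed with TCA (16% final), stained with 0.4% SRB and read at 515 nm. GI50 is the concentration giving 50% decrease in net growth, taken from log concentration–growth curves.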

K562 = assay: Growth inhibition of human K562 cells after 48 hrs by sulforhodamine B assay; settings: K562, 48 h; how it was run: as §1
RPMI-8226 = assay: Growth inhibition of human RPMI8226 cells after 48 hrs by sulforhodamine B assay; settings: RPMI-8226, 48 h; how it was run: as §1
A549 = assay: Growth inhibition of human A549 cells after 48 hrs by sulforhodamine B assay; settings: A549, 48 h; how it was run: as §1
HOP-62 = assay: Growth inhibition of human HOP62 cells after 48 hrs by sulforhodamine B assay; settings: HOP-62, 48 h; how it was run: as §1
NCI-H460 = assay: Growth inhibition of human NCI-H460 cells after 48 hrs by sulforhodamine B assay; settings: NCI-H460, 48 h; how it was run: as §1
NCI-H522 = assay: Growth inhibition of human NCI-H522 cells after 48 hrs by sulforhodamine B assay; settings: NCI-H522, 48 h; how it was run: as §1
COLO 205 = assay: Growth inhibition of human COLO205 cells after 48 hrs by sulforhodamine B assay; settings: COLO 205, 48 h; how it was run: as §1
HCC 2998 = assay: Growth inhibition of human HCC2998 cells after 48 hrs by sulforhodamine B assay; settings: HCC 2998, 48 h; how it was run: as §1
HCT-15 = assay: Growth inhibition of human HCT15 cells after 48 hrs by sulforhodamine B assay; settings: HCT-15, 48 h; how it was run: as §1
HT-29 = assay: Growth inhibition of human HT-29 cells after 48 hrs by sulforhodamine B assay; settings: HT-29, 48 h; how it was run: as §1
KM12 = assay: Growth inhibition of human KM12 cells after 48 hrs by sulforhodamine B assay; settings: KM12, 48 h; how it was run: as §1
SF-268 = assay: Growth inhibition of human SF268 cells after 48 hrs by sulforhodamine B assay; settings: SF-268, 48 h; how it was run: as §1
SNB-75 = assay: Growth inhibition of human SNB75 cells after 48 hrs by sulforhodamine B assay; settings: SNB-75, 48 h
How it was run: (§2)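 Adherent lines plated and held 24 h at 37 °C, 5% CO2, 100% humidity; time-zero plates TCA-fixed at drug addition. Drugs from DMSO stocks were made into five concentrations by 10-fold or half-log serial dilution and applied for 48 h continuous exposure. Cells were fixed with cold TCA (10% final) for 60 min at 4 °C, then stained with 0.4% SRB in 1% acetic acid for 10 min. Dye was solubilized in 10 mM Tris base and read at 515 nm. GI50 was taken from log concentration–growth curves.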

LOX IMVI = assay: Growth inhibition of human LOXIMVI cells after 48 hrs by sulforhodamine B assay; how it was run: as §1
M14 = assay: Growth inhibition of human M14 cells after 48 hrs by sulforhodamine B assay; settings: M14, 48 h; how it was run: as §1
SK-MEL-28 = assay: Growth inhibition of human SK-MEL-28 cells after 48 hrs by sulforhodamine B assay; settings: SK-MEL-28, 48 h; how it was run: as §2
SK-MEL-5 = assay: Growth inhibition of human SK-MEL-5 cells after 48 hrs by sulforhodamine B assay; settings: SK-MEL-5, 48 h; how it was run: as §2
UACC-62 = assay: Growth inhibition of human UACC62 cells after 48 hrs by sulforhodamine B assay; settings: UACC-62, 48 h; how it was run: as §2
IGROV-1 = assay: Growth inhibition of human IGROV1 cells after 48 hrs by sulforhodamine B assay; settings: IGROV-1, 48 h; how it was run: as §1
OVCAR-3 = assay: Growth inhibition of human OVCAR-3 cells after 48 hrs by sulforhodamine B assay; settings: OVCAR-3, 48 h; how it was run: as §1
OVCAR-8 = assay: Growth inhibition of human OVCAR8 cells after 48 hrs by sulforhodamine B assay; settings: OVCAR-8, 48 h; how it was run: as §1
SK-OV-3 = assay: Growth inhibition of human SKOV3 cells after 48 hrs by sulforhodamine B assay; settings: SK-OV-3, 48 h; how it was run: as §2
A498 = assay: Growth inhibition of human A498 cells after 48 hrs by sulforhodamine B assay; settings: A498, 48 h; how it was run: as §1
CAKI-1 = assay: Growth inhibition of human Caki1 cells after 48 hrs by sulforhodamine B assay; settings: CAKI-1, 48 h; how it was run: as §1
RXF 393 = assay: Growth inhibition of human […] cells after 48 hrs by sulforhodamine B assay; settings: RXF 393, 48 h; how it was run: as §1
SN12C = assay: Growth inhibition of human SN12C cells after 48 hrs by sulforhodamine B assay; how it was run: as §2
TK-10 = assay: Growth inhibition of human TK10 cells after 48 hrs by sulforhodamine B assay; settings: TK-10, 48 h; how it was run: as §2
MCF7 = assay: Growth inhibition of human MCF7 cells after 48 hrs by sulforhodamine B assay; settings: MCF7, 48 h; how it was run: as §1
[1] = Growth inhibition of human Hs 578T cells after 48 hrs by sulforhodamine B assay; how it was run: as §1
BT-549 = assay: Growth inhibition of human BT549 cells after 48 hrs by sulforhodamine B assay; settings: BT-549, 48 h; how it was run: as §1
MDA-MB-468 = assay: Growth inhibition of human MDA-MB-468 cells after 48 hrs by sulforhodamine B assay; settings: MDA-MB-468, 48 h; how it was run: as §1
[2] = Cytotoxicity against human leukemia cells after 48 hrs by sulforhodamine B assay; settings: Leukemia cell
How it was run: (§3)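 NCI five-dose screen: about 60 human tumour lines grouped into nine subpanels were plated and incubated 24 h before dosing. Compounds went in as DMSO stock and were diluted in medium to five final concentrations (0.01–100 µM). Exposure was 48 h continuous at 37 °C, 5% CO₂, followed by TCA fixation and SRB staining read at 515 nm. Per-line GI₅₀, TGI and LC₅₀ came from log concentration–% growth curves, averaged per subpanel as MG-MID.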

[3] = Cytotoxicity against human CNS cancer cells after 48 hrs by sulforhodamine B assay; settings: Cancer cell lines; how it was run: as §3
[4] = Cytotoxicity against human ovarian cancer cells after 48 hrs by sulforhodamine B assay; settings: Cancer cell lines; how it was run: as §3
[5] = Cytotoxicity against human renal cancer cells after 48 hrs by sulforhodamine B assay; settings: Cancer cell lines; how it was run: as §3
[6] = Cytotoxicity against human prostate cancer cells after 48 hrs by sulforhodamine B assay; settings: Cancer cell lines; how it was run: as §3

## Cc1c2c(nn1C(=O)c1nn(-c3ccc(Cl)cc3)cc1O)-c1ccccc1CC2
CCRF-CEM
  GI50: 0.057 µM
HL-60(TB)
  GI50: 0.051 µM
K562
  GI50: 0.03 µM
RPMI-8226
  GI50: 0.038 µM
A549
  GI50: 0.034 µM
HOP-62
  GI50: 0.044 µM
NCI-H460
  GI50: 0.028 µM
NCI-H522
  GI50: 0.055 µM
COLO 205
  GI50: 0.291 µM
HCC 2998
  GI50: 0.502 µM
HCT-15
  GI50: 0.052 µM
HT-29
  GI50: 0.241 µM
KM12
  GI50: 0.07 µM
SF-268
  GI50: 0.048 µM
SNB-75
  GI50: 0.029 µM
LOX IMVI
  GI50: 0.075 µM
M14
  GI50: 0.096 µM
SK-MEL-28
  GI50: 0.092 µM
SK-MEL-5
  GI50: 0.37 µM
UACC-62
  GI50: 0.051 µM
IGROV-1
  GI50: 0.043 µM
OVCAR-3
  GI50: 0.099 µM
OVCAR-8
  GI50: 0.053 µM
SK-OV-3
  GI50: 0.16 µM
A498
  GI50: 0.024 µM
CAKI-1
  GI50: 0.127 µM
RXF 393
  GI50: 0.047 µM
SN12C
  GI50: 0.041 µM
TK-10
  GI50: 0.033 µM
MCF7
  GI50: 0.121 µM
[1]
  GI50: 0.021 µM
BT-549
  GI50: 0.029 µM
MDA-MB-468
  GI50: 0.262 µM
[2]
  GI50: 0.042 µM
  TGI: 10.2 µM
[3]
  GI50: 0.036 µM
  TGI: 69.1 µM
[4]
  GI50: 0.115 µM
  TGI: 83.6 µM
[5]
  GI50: 0.092 µM
  TGI: 67.7 µM
[6]
  GI50: 0.044 µM

## CC1=NN(C(=O)c2nn(-c3ccc(Cl)cc3)cc2O)C(=O)C1
CCRF-CEM
  GI50: 0.42 µM
HL-60(TB)
  GI50: 1.17 µM
K562
  GI50: 0.65 µM
RPMI-8226
  GI50: 1.66 µM
A549
  GI50: 0.82 µM
HOP-62
  GI50: 1.33 µM
NCI-H460
  GI50: 0.37 µM
NCI-H522
  GI50: 2.84 µM
COLO 205
  GI50: 4.81 µM
HCC 2998
  GI50: 3.67 µM
HCT-15
  GI50: 0.68 µM
HT-29
  GI50: 6.16 µM
KM12
  GI50: 2.27 µM
SF-268
  GI50: 0.49 µM
SNB-75
  GI50: 0.53 µM
LOX IMVI
  GI50: 1.55 µM
M14
  GI50: 1.78 µM
SK-MEL-28
  GI50: 3.06 µM
SK-MEL-5
  GI50: 1.7 µM
UACC-62
  GI50: 1.8 µM
IGROV-1
  GI50: 0.51 µM
OVCAR-3
  GI50: 1.21 µM
OVCAR-8
  GI50: 1.49 µM
SK-OV-3
  GI50: 1.53 µM
A498
  GI50: 0.45 µM
CAKI-1
  GI50: 1.06 µM
RXF 393
  GI50: 15.4 µM
SN12C
  GI50: 1.42 µM
TK-10
  GI50: 0.79 µM
MCF7
  GI50: 3.61 µM
[1]
  GI50: 0.28 µM
BT-549
  GI50: 0.65 µM
MDA-MB-468
  GI50: 4.57 µM
[2]
  GI50: 1.03 µM
  TGI: 52.9 µM
[3]
  GI50: 1.09 µM
  TGI: 79.6 µM
[4]
  GI50: 1.74 µM
  TGI: 83.8 µM
[5]
  GI50: 1.67 µM
  TGI: 77 µM
[6]
  GI50: 5.22 µM

## O=C(c1nn(-c2ccc(Cl)cc2)cc1O)n1nc(-c2ccco2)cc1C(F)(F)F
CCRF-CEM
  GI50: 0.69 µM
HL-60(TB)
  GI50: 2.42 µM
K562
  GI50: 1.72 µM
RPMI-8226
  GI50: 1.42 µM
A549
  GI50: 7.23 µM
HOP-62
  GI50: 1.98 µM
NCI-H460
  GI50: 0.78 µM
NCI-H522
  GI50: 2.67 µM
COLO 205
  GI50: 2.97 µM
HCC 2998
  GI50: 10.5 µM
HCT-15
  GI50: 1.44 µM
HT-29
  GI50: 4.56 µM
KM12
  GI50: 5.88 µM
SF-268
  GI50: 3.63 µM
SNB-75
  GI50: 0.82 µM
LOX IMVI
  GI50: 2.37 µM
M14
  GI50: 4.28 µM
SK-MEL-28
  GI50: 9.22 µM
SK-MEL-5
  GI50: 2.49 µM
UACC-62
  GI50: 2.16 µM
IGROV-1
  GI50: 0.92 µM
OVCAR-3
  GI50: 1.72 µM
OVCAR-8
  GI50: 1.88 µM
SK-OV-3
  GI50: 3.55 µM
A498
  GI50: 8.71 µM
CAKI-1
  GI50: 2.43 µM
RXF 393
  GI50: 0.03 µM
SN12C
  GI50: 5.18 µM
TK-10
  GI50: 1.45 µM
MCF7
  GI50: 3.51 µM
[1]
  GI50: 0.64 µM
BT-549
  GI50: 1.14 µM
MDA-MB-468
  GI50: 4.66 µM
[2]
  GI50: 1.76 µM
  TGI: 80.7 µM
[3]
  GI50: 2.99 µM
  TGI: 90.5 µM
[4]
  GI50: 2.18 µM
  TGI: 94.5 µM
[5]
  GI50: 3.85 µM
  TGI: 75.6 µM
[6]
  GI50: 18.4 µM

From ChEMBL document CHEMBL1156332, “Polysubstituted pyrazoles, part 6. Synthesis of some 1-(4-chlorophenyl)-4-hydroxy-1H-pyrazol-3-carbonyl derivatives linked to nitrogenous heterocyclic ring systems as potential antitumor agents” (2010)
